Source: article PMC6598675 (Science signaling, 2019)
“And” between values parts separate entries of the source, which are not always exact repeats. Equal entries are not always repeated. “Also recorded” adds a separate entry of the source.

Columns and labels:
[1] = test system: primary mouse T cells (AND TCR transgenic), NFAT; assay: NFAT nuclear translocation of AND TCR T cells on pMHC supported bilayers; format: cell-based; settings: for agonist strength (in words): AND TCR
How it was run: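 Primary AND TCR-transgenic mouse T cells were retrovirally spinfected with NFAT-GFP (polybrene 4 μg/ml, days 3–4 post-activation) and sorted; most runs used NFAT-mCherry. Cells were added at 37°C onto Ni-chelating supported bilayers carrying His-tagged ICAM-1 (100–200 μm−2) and peptide-loaded MHC (0.1–2 μm−2). Landing was scored by RICM. NFAT activation was the nuclear/cytosolic intensity ratio. Threshold was the density near half-maximal response, with >30 cells per condition over five experiments.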

AND TCR [2] = assay: Single-molecule TIRF imaging of pMHC-TCR binding events; design: species or system mouse; settings: for pMHC-TCR binding / mobility under T cell (in words): 37°C, single-molecule TIRF
How it was run: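 Atto647N-peptide-MHC binding under live T cells was imaged at 37°C by single-molecule TIRF, either at 2.5 mW/cm2 with 20 ms exposures or at 0.1 mW/cm2 with 500 ms exposures. Single-step unbinding was confirmed by Bayesian change-point detection. Dwell-time distributions (>3000 trajectories, ≥25 cells) were fitted to a single exponential and corrected for photobleaching using bilayer pMHC imaged under identical conditions. Bound fraction was normalised to RICM contact area.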

AND TCR T cells [3] = format: cell-based, mouse
How it was run: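 For each T cell, binding events and total dwell time were counted from RICM landing to first NFAT translocation. Counts were corrected for undetected prebleached events and for short events (0.8 s up to the time-lapse interval). Costimulation used His10-tagged recombinant murine CD80 ectodomain on the bilayer at 100–300 molecules/μm2. There were 7–15 cells per condition from three to seven experiments.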

AND TCR T cells [4] = format: cell-based, mouse; remark: listed apart in the source
AND TCR [5] = assay: Calculated probability of long-dwelling pMHC-TCR binding events; design: species or system mouse; settings: single exponential unbinding kinetics from mean dwell time
How it was run: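 The probability that a binding event lasts 40 s was calculated assuming single-exponential unbinding at the fitted, photobleaching-corrected mean dwell time. The 40 s receptor-level threshold came from spatiotemporal correlation analysis of pMHC trajectories grouped into signaling clusters.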

5c.c7 recombinant TCR = 5c.c7 recombinant TCR binding to MCC pMHC; ref [9], [10]; cited from earlier work
[6] = low T102S pMHC density, cells that activated NFAT

Molecule: ANERADLIAYPKAATKF [K3 pMHC]
- agonist strength (in words) [1]: moderate agonist

Molecule: ANERAELIAYLTQAAKGGSC [null pMHC, reference compound]
- pMHC-TCR binding / mobility under T cell (in words) (AND TCR [2]): did not exhibit slowed pMHC-TCR complexes

Molecule: ANERADLIAYLKQASK [T102S pMHC]
- agonist strength (in words) [1]: weak agonist
- NFAT activation probability at low density ([1]; low T102S density): 5% and ~ 5%
- time to NFAT translocation (comparison in words) ([1]; low T102S density vs threshold densities): took longer to translocate NFAT than those at threshold densities of either MCC or T102S pMHCs
- NFAT activation probability at threshold density ([1]; threshold pMHC density): 32%
- rate of dwell time accumulation (in words) (AND TCR T cells [3]; low T102S density, activating cells vs cells that did not activate): indistinguishable from cells that did not active NFAT at threshold densities
- number of correlated pMHC tracks, activating cells (AND TCR T cells [4]; low T102S pMHC density, 30-s window, cells that activated NFAT): between two and nine correlated pMHC tracks
- number of correlated pMHC tracks, nonactivating cells (AND TCR T cells [4]; low T102S pMHC density, 30-s window, cells that did not activate NFAT): zero to three correlated pMHC tracks
- binding events within 2 mm and 30 s of another binding event, activating cells (AND TCR T cells [4]; [6]): 90%
- effective mean dwell time after spatiotemporal correlation (in words) (AND TCR T cells [4]; [6]): could resemble long-dwelling MCC pMHC binding inputs in terms of mean dwell time
- binding events within the same space and time (2 mm, 30 s), nonactivating cells (AND TCR T cells [4]; low T102S pMHC density, cells that did not activate NFAT): 68%
- number of spatiotemporally correlated tracks (comparison in words) (AND TCR T cells [4]; threshold conditions): more spatiotemporally correlated pMHC tracks than those exposed to MCC
- probability that a pMHC-TCR binding event dwells for 40 s (AND TCR [5]): 0.02

Molecule: ANERADLIAYLKQATK [MCC pMHC, Moth cytochrome C 88–103 peptide]
- pMHC-TCR binding / mobility under T cell (in words) (AND TCR [2]): bimodal mobility under a T cell (cyan) and unimodal mobility on the free supported membrane; also recorded: a substantial fraction of the all pMHC under the T cell are bound as long-lived species
- difference in affinity MCC pMHC vs T102S pMHC (AND TCR [2]; range covered by strong and weak agonist): fivefold
- agonist strength (in words) [1]: strong agonist
- probability that a pMHC-TCR binding event dwells for 40 s (AND TCR [5]): 0.43
- mean dwell time (<τoff>), 5c.c7 TCR (5c.c7 recombinant TCR): 7.2 s

B1: CD80: murine costimulatory ligand CD80 (B7), recombinant, secreted, truncated ectodomain with a flexible linker and decahistidine tag (protein, UniProt Q00609 38-246, looked up)
extracellular domain: VDEQLSKSVKDKVLLPCRYNSPHEDESEDRIYWQKHDKVVLSVIAGKLKVWPEYKNRTLYDNTTYSLIILGLVLSDRGTYSCVVQKKERGTYEVKHLALVKLSIKADFSTPNITESGNPSADTKRITCFASGGFPKPRFSWLENGRELPGINTTISQDPESELYTISSQLDFNTTRNHTIKCLIKYGDAHVSEDFTWEKPPEDPPDSKN
modifications: extracellular domain flexible linker and decahistidine tag
- effect of costimulation on activation (in words) (AND TCR T cells [3]; CD80 on bilayer, 100 to 300 molecules/μm^2, cells that activated NFAT): cells that activated NFAT experienced a decrease in the time to activation, accumulated binding events, and cumulative dwell time
